Values joined by “and” are separate entries in the source; they are usually repeats but may differ in a detail not shown here. Identical values can stand only once. Like-named read-outs stand apart in the source and are kept apart here.
How the values were obtained:
LXRs = settings: cited from earlier work
Gal4-RORα LBD [1] = molecular target: T1, Gal4-RORα LBD (Homo sapiens, UniProt P35398); settings: previous study; cited from earlier work
T1 sequence (P35398 272-510 limits assumed): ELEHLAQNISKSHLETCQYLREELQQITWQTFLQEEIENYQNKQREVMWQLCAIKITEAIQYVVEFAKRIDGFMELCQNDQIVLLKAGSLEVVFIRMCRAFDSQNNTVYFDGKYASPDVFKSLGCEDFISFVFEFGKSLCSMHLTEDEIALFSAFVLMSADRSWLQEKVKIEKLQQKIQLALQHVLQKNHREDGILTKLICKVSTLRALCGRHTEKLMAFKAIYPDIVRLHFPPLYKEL

Gal4-RORγ LBD [2] = molecular target: T2, Gal4-RORγ LBD (Homo sapiens, UniProt P51449); settings: previous study; cited from earlier work
T2 sequence (P51449 269-508 limits assumed): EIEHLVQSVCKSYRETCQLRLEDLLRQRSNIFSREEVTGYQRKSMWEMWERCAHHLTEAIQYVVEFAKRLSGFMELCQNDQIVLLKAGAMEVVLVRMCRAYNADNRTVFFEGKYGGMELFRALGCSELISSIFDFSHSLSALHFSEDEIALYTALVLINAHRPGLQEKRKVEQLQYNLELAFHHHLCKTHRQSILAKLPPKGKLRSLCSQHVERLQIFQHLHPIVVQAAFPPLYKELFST

RORγ LBD = molecular target: T3, RORγ LBD (Homo sapiens, UniProt P51449); assay type: binding
T3 sequence (P51449 269-508 limits assumed): T2 sequence (P51449 269-508 limits assumed)

Gal4-RORγ LBD [3] = molecular target: T2, Gal4-RORγ LBD; assay: Gal4-RORγ LBD cotransfection luciferase assay in HEK293 cells; assay type: cell-based; settings: for effect on constitutive activity: single dose of 10 μM
Gal4-RORα LBD [4] = molecular target: T1, Gal4-RORα LBD; assay: Gal4-RORα LBD cotransfection luciferase assay in HEK293 cells; assay type: cell-based; settings: for effect on constitutive activity: single dose of 10 μM
Method in brief: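 Gal4-RORα LBD plasmid transfected into HEK293 cells with Lipofectamine 2000; cells plated 15 × 10^3/well 24 h earlier. […] Dual luciferase read after 24 h; four wells per point, ≥3 repeats. IC50 derived by non-linear regression; dose responses analysed by one-way ANOVA.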

[5] = test system: RORα target genes (BMAL1, REV-ERBα); assay: Quantitative PCR of RORα target genes in HepG2 cells; assay type: cell-based, human; settings: 10 μM
Method in brief: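 HepG2 cells treated with 10 μM test compound, with RORα-targeting siRNA or scrambled control siRNA. Total RNA extracted, reverse-transcribed and quantified by real-time PCR using human BMAL1 and REV-ERBα primers.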

RORα LBD = molecular target: T4, RORα LBD (Homo sapiens, UniProt P35398); assay type: binding; settings: competition with 3 nM [3H]-25-hydroxycholesterol, Cheng-Prusoff
T4 sequence (P35398 272-510 limits assumed): T1 sequence (P35398 272-510 limits assumed)

RORα = molecular target: T5, RORα (Homo sapiens, UniProt P35398); assay: RORα cotransfection assay, G6Pase promoter luciferase reporter; assay type: cell-based; settings: 10 μM, HepG2 (Figure 3C legend)
T5 sequence (P35398 1-523): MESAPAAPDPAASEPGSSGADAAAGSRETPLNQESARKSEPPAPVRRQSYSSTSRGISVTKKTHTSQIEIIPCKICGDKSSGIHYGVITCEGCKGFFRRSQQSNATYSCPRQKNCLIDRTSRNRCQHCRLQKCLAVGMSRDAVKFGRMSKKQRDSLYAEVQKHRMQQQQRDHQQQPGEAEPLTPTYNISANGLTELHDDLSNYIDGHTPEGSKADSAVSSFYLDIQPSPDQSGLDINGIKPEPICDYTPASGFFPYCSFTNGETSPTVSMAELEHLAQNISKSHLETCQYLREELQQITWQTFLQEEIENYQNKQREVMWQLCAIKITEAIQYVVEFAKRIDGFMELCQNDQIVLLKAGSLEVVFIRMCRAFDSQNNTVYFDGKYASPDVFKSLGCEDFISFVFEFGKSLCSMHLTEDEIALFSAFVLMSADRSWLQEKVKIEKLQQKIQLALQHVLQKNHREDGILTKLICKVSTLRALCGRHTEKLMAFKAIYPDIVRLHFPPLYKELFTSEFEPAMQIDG

full-length RORγ = molecular target: T6, full-length RORγ (Homo sapiens, UniProt P51449); assay type: cell-based; settings: 10 μM, HEK293
T6 sequence (P51449 1-518): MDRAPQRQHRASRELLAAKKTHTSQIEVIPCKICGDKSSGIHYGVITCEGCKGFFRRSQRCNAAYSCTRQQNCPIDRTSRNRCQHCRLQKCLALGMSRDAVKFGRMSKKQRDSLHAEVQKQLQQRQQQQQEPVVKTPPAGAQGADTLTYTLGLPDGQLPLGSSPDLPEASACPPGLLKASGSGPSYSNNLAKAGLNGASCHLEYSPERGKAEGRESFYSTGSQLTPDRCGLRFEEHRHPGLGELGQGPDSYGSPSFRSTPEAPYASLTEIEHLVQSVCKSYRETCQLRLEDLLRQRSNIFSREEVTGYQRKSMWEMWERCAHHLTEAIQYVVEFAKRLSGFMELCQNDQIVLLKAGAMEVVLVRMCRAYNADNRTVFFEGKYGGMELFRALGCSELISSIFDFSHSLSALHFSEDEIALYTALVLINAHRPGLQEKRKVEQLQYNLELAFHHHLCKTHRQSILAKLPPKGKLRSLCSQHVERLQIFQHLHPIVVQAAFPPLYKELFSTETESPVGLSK
Method in brief: (§1)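 HEK293 cells (DMEM, 10% FBS, 37 °C, 5% CO2) plated at 15 × 10^3 cells/well 24 h before transfection. Lipofectamine 2000 cotransfection of full-length receptor expression vector plus Bmal1 promoter-luciferase reporter. Vehicle or 10 μM test compound added 16 h post-transfection; dual luciferase read 24 h later. Mean ± S.E. of four wells, repeated at least three times; paired t test.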

[6] = molecular target: T7, RORα / SRC-2 on BMAL1 promoter (Homo sapiens, UniProt P35398); assay type: cell-based; settings: 10 μM, 24 hours, HepG2
T7 sequence (P35398 1-523): T5 sequence (P35398 1-523)
Method in brief: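 HepG2 cells (MEM, 10% FBS, 37 °C, 5% CO2) infected with RORα adenovirus for 24 h, then given vehicle or 10 μM test compound for a further 24 h. First IP with anti-FLAG; re-IP with anti-SRC2, anti-RNA Pol II (positive control) or IgG (negative control). Bmal1 promoter amplified by PCR; band intensity averaged over three experiments.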

full-length RORα = molecular target: T8, full-length RORα (Homo sapiens, UniProt P35398); assay type: cell-based; settings: 10 μM, HEK293
T8 sequence (P35398 1-523): T5 sequence (P35398 1-523)
Method in brief: as §1

CC(C)CCC[C@@H](C)[C@H]1CC[C@H]2[C@@H]3C(=O)C=C4C[C@@H](O)CC[C@]4(C)[C@H]3CC[C@]12C [7-ketocholesterol]
affinity for the LXRs (LXRs): no affinity

CC(C)CCC[C@@H](C)[C@H]1CC[C@H]2[C@@H]3[C@H](O)C=C4C[C@@H](O)CC[C@]4(C)[C@H]3CC[C@]12C [7α-OHC]
affinity for the LXRs (LXRs): no affinity

CC(C)CC[C@@H](O)[C@@H](C)[C@H]1CC[C@H]2[C@@H]3CC=C4C[C@@H](O)CC[C@]4(C)[C@H]3CC[C@]12C [22-OHC]
effect on activity of RORα (Gal4-RORα LBD [1]): unable to affect the activity | effect on activity of RORγ (Gal4-RORγ LBD [2]): unable to affect the activity

C[C@H](CC[C@@H]1OC1(C)C)[C@H]1CC[C@H]2[C@@H]3CC=C4C[C@@H](O)CC[C@]4(C)[C@H]3CC[C@]12C [24,25-epoC, 24(S),25 epoxycholesterol]
Ki (RORγ LBD): 20 nM | IC50 (Gal4-RORγ LBD [3]): 280 nM | effect on constitutive activity (Gal4-RORγ LBD [3]; HEK293): suppresses the activity | effect on constitutive activity (Gal4-RORα LBD [4]): without having any significant effect

CC(C)[C@H](O)CC[C@@H](C)[C@H]1CC[C@H]2[C@@H]3CC=C4C[C@@H](O)CC[C@]4(C)[C@H]3CC[C@]12C [24R-OHC, 24R-hydroxycholesterol]
Ki (RORγ LBD): 102 nM | IC50 (Gal4-RORγ LBD [3]): 90 nM | effect on constitutive activity (Gal4-RORγ LBD [3]; HEK293): significant decrease in the constitutive activity | effect on constitutive activity (Gal4-RORα LBD [4]): no effect

CC(C)[C@@H](O)CC[C@@H](C)[C@H]1CC[C@H]2[C@@H]3CC=C4C[C@@H](O)CC[C@]4(C)[C@H]3CC[C@]12C [24S-OHC, 24S-hydroxycholesterol]
decrease of BMAL1 mRNA expression [5]: 38% | decrease of REV-ERBα mRNA expression [5]: 33% | Ki (RORγ LBD; competition with 3 nM [3H]-25-hydroxycholesterol, Cheng-Prusoff): ~25 nM and 25 nM | Ki (RORα LBD): 27 nM | suppression of G6Pase promoter reporter expression (RORα): approximately 30% | suppression of Bmal1 driven reporter gene expression (full-length RORγ): 20-40% | reduction of SRC-2 recruited versus DMSO control [6]: ~50% | reduction of transcriptional activity (Gal4-RORγ LBD [3]; 10 μM, HEK293): 30 to 40% | Maximal suppression (Gal4-RORγ LBD [3]; dose-response, HEK293): ~30% | IC50 (Gal4-RORγ LBD [3]; read-out: IC50 (suppression of transcriptional activity), dose-response, HEK293): 1300 nM | suppression of Bmal1 driven reporter gene expression (full-length RORα): 20-40% | reduction of transcriptional activity (Gal4-RORα LBD [4]; 10 μM): 30 to 40% | Maximal suppression (Gal4-RORα LBD [4]; dose-response): ~30% | IC50 (Gal4-RORα LBD [4]; read-out: IC50 (suppression of transcriptional activity), dose-response): 620 nM

C[C@H](CCCC(C)(C)O)[C@H]1CC[C@H]2[C@@H]3CC=C4C[C@@H](O)CC[C@]4(C)[C@H]3CC[C@]12C [25-OHC, 25-hydroxycholesterol]
effect on activity of RORα (Gal4-RORα LBD [1]): unable to affect the activity

C[C@@H](CO)CCC[C@@H](C)[C@H]1CC[C@H]2[C@@H]3CC=C4C[C@@H](O)CC[C@]4(C)[C@H]3CC[C@]12C [27-OHC]
effect on activity of RORα (Gal4-RORα LBD [1]): unable to affect the activity | effect on activity of RORγ (Gal4-RORγ LBD [2]): unable to affect the activity
